Where two headings read alike, the source gives them in different places.
Tests used:
[1] = test system: peritoneal CD4^+ T cells; assay type: in vivo, mouse; settings: 1x CFA and 1x IFA, N=9-10
[2] = test system: peritoneal CD4^+ T cells; assay: TCR activation; assay type: in vivo, mouse
[3] = Plasma lipid analysis of vaccinated Apoe^−/− mice; assay type: in vivo, mouse; settings: Supplementary Figure 6; 1xCFA + 4xIFA
Procedure, shortened: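 Apoe−/− mice immunised 1xCFA + 4xIFA. Whole blood taken by cardiac puncture into EDTA at organ harvest and spun at 3000 × g for 15 min at 4°C. Plasma supernatant stored at −80°C to limit freeze/thaw, then sent for external lipid analysis.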

[4] = test system: p18; settings: vaccinated Apoe^−/− mice; Supplementary Figure 7
[5] = test system: peritoneal Tregs; assay: IL-10 production and Nrp-1 of Tregs after p18 immunization; assay type: in vivo, mouse; settings: N=7
[6] = test system: Apoe^−/− mice; assay: Aortic atherosclerosis; assay type: in vivo, mouse; settings: 50 μg p18, 1xCFA + 4xIFA, western diet 13 weeks; vs adjuvant only; N=8-9
[7] = test system: p18:I-A^b+CD4^+ T cells (spleen); assay: p18:I-A^b tetramer staining of splenic CD4^+ T cells; assay type: in vivo, mouse
[8] = test system: p18:I-A^b+CD4^+ T cells (peritoneal); assay: p18:I-A^b tetramer staining of peritoneal CD4^+ T cells, Nur77^GFP Apoe^−/− mice; assay type: in vivo, mouse
[9] = test system: peritoneal CD4^+ T cells; assay type: in vivo, mouse
[10] = test system: DRB1*07:01-p18^+CD4^+ T cells; assay type: cell-based, human
[11] = biological target: DRB1*07:01 (Homo sapiens, UniProt P01903+P01911, A100R/A102G/A103Q/D57E/D86V/E43K/F76Y/K127E/L162R/M171V/P40G/Q125H/Q99D/R33Q/R42Y/R54Q/S133A/S66F/T210M/V115G/Y107V/Y59L/Y89S); assay: MHC class II competitive inhibition binding assay, DRB1*07:01; settings: experimental competitive peptide binding
Procedure, shortened: (§1)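 Competitive inhibition assay using purified MHC class II molecules and a high-affinity radiolabelled MHC class II ligand. Binding given as IC50, taken as an approximation of Kd under the assay conditions. Test peptide stock in DMSO at 20 mg/ml, stored at −80°C.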

[12] = biological target: DRB1*13:02 (Homo sapiens, UniProt P01903+P01911, A100E/A169T/K41T/L162R/M171V/P40S/Q125H/Q178H/Q39Y/Q99D/R42S/S66N/T262R/V115G/W38E/Y61H); assay: MHC class II competitive binding assay, DRB1*13:02; settings: experimental competitive peptide binding
Procedure, shortened: as §1

[13] = biological target: DRB1*04:01 (Homo sapiens, UniProt P01903+P01911, A100K/A169T/F76Y/I96L/K127E/L162R/M171V/N62H/P40V/Q125Y/R42H/S133A/S149N/S66Y/V115G/V209L/W38E); assay: MHC class II competitive binding assay, DRB1*04:01; settings: experimental competitive peptide binding
Procedure, shortened: as §1

[14] = test system: splenic CD4^+ T cells; assay: IL-10 ELISPOT of splenic CD4^+ T cells restimulated with p18; assay type: cell-based, mouse; settings: splenic CD4^+ T cells with antigen presenting cells and p18, 24 hours; 1xCFA and 1xIFA; N=9-10
[15] = test system: p18-specific CD4^+ T cells in human PBMC; assay: DRB1*07:01-p18 tetramer staining of human PBMC by flow cytometry; assay type: cell-based; settings: sCVD N=14, no sCVD N=15
[16] = test system: atherosclerosis patients; settings: GLACIER trial; cited from earlier work
[17] = spleen, vaccinated Apoe^−/− mice

Molecule: SLFFSAQPFEITAST [p18]
- abundance of Tregs in peritoneal cavity ([1]; Apoe^−/− mice on CD or WD): significantly increased
- FoxP3^+Tbet^+ cells in peritoneal cavity ([1]; CD or WD): increased
- FoxP3^+GATA3^+ cells in peritoneal cavity [1]: only observed in mice fed CD and not in mice fed WD
- Nur77^GFP+ frequency among CD25^+FoxP3^+ Tregs vs all CD4^+ T cells ([2]; mice immunized with p18, 24 hours after restimulation): further elevated
- CD25^+FoxP3^+ Tregs in Nur77^GFP+ activated cell population ([2]; p18 immunized mice, N=5-6, adjuvant only showed a similar fraction): significantly enriched
- plasma lipids [3]: unchanged
- IgG1 antibodies to p18 in plasma [4]: detected
- IgG2c antibodies to p18 in plasma [4]: detected
- IL-10-producing cells among all Tregs ([5]; FoxP3^+CD4^+ cells, vs adjuvant): significant expansion
- inducible Tregs (Nrp-1 negative) among classical Tregs [5]: Most
- IL-10-producing iTregs (Nrp-1^−FoxP3^+CD4^+) ([5]; p18 immunized, from ~12%): ~ 25%
- reduction of lesion size, aortic arch [6]: ~ 35%
- reduction of lesion size, whole aorta [6]: ~ 35%
- p18:I-A^b+CD4^+ T cells in spleen ([7]; IL-10^GFP Apoe^−/− mice, N=4-5): increased
- FoxP3 expression of splenic p18:I-A^b+CD4^+ T cells vs adjuvant ([7]; N=9-10): significantly more
- splenic bulk FoxP3^+CD4^+ T cells vs adjuvant only ([7]; data not shown): did not find a significant difference
- IL-10 production of p18:I-A^b+FoxP3^+CD4^+ T cells ([7]; spleen, IL-10^GFP Apoe^−/− mice, N=4-5): significantly more than in adjuvant-only controls
- IL-10 production of p18:I-A^b–FoxP3^+CD4^+ T cells ([7]; spleen, tetramer-negative, N=4-5): did not increase
- central memory cells (CD62L^+CD44^+) among memory p18:I-A^b+CD4^+ T cells [7, 17]: 20%
- effector memory cells (CD62L^−CD44^+) among memory p18:I-A^b+CD4^+ T cells [7, 17]: 80%
- p18:I-A^b+CD4^+ T cells with memory phenotype (CD44^+) [7, 17]: Most
- peritoneal p18:I-A^b+CD4^+ T cells, p18-immunized vs adjuvant ([8]; Apoe^−/− mice fed CD or WD, Supplementary Figure 5): did not observe any significant differences
- ApoB p18-specific (PE- and APC-double positive) CD4^+ T cells ([8]; increase vs adjuvant only, peritoneal, 1x CFA and 1x IFA, N=5-6): ~ 3 -fold
- CD25^+FoxP3^+ Tregs among p18:I-A^b+CD4^+ T cells ([8]; peritoneal, p18 immunized, N=5-6): 40%
- Nur77^GFP+ cells among p18:I-A^b+CD4^+ T cells ([8]; peritoneal, N=5-6): highly enriched
- CD25^+FoxP3^+ Tregs among p18:I-A^b–CD4^+ T cells ([8]; tetramer-negative cells, peritoneal, p18 immunized, N=5-6): 9%
- FoxP3 by intracellular staining of CD4^+ T cells ([9]; Apoe^−/− mice, peritoneal, N=6, compared with YFP result): gave a similar result
- CD25^+FoxP3^+CD4^+ T cells of all CD4^+ T cells ([9]; peritoneal cavity, FoxP3^YFPcreApoe^−/− mice, 2 weeks after immunization, 1xCFA s.c. + 1xIFA i.p., from ~6%, N=7): ~ 12%
- Tregs co-expressing T-bet among DRB1*07:01-p18^+CD4^+ T cells ([10]; no sCVD): 1.2±0.5%
- FoxP3^+Rorγt^+ cells among p18-specific CD4^+ T cells ([10]; patients with sCVD): significant increase
- Tregs co-expressing RORγt among DRB1*07:01-p18^+CD4^+ T cells ([10]; sCVD donors, mean ± SEM): 8.8±3.7%
- Tregs co-expressing T-bet among DRB1*07:01-p18^+CD4^+ T cells ([10]; sCVD patients): 4.1±1.4%
- Tregs co-expressing RORγt among DRB1*07:01-p18^+CD4^+ T cells ([10]; sCVD^− participants): almost undetectable
- fraction of p18-specific CD4^+ T cells that are FoxP3^+ Tregs ([10]; women with no sCVD): most
- binding to DRB1*07:01 [11]: binds
- binding to DRB1*13:02 [12]: binds
- binding to DRB1*04:01 [13]: binds
- IL-10^+ spots (ELISPOT) vs adjuvant only [14]: significantly more
- trend in p18-specific CD4^+ T cells in sCVD patients vs no sCVD [15]: did not reach statistical significance

B1: recombinant IgG1 antibody to oxLDL: recombinant IgG1 antibody to oxLDL infused in the GLACIER trial (antibody, chains of the INN, looked up, V domains shown)
VH: EVQLLESGGGLVQPGGSLRLSCAASGFTFSNAWMSWVRQAPGKGLEWVSSISVGGHRTYYADSVKGRSTISRDNSKNTLYLQMNSLRAEDTAVYYCARIRVGPSGGAFDYWGQGTLVTVSS
VL: QSVLTQPPSASGTPGQRVTISCSGSNTNIGKNYVSWYQQLPGTAPKLLIYANSNRPSGVPDRFSGSKSGTSASLAISGLRSEDEADYYCASWDASLNGWVFGGGTKLTVL
- efficacy in imaging studies [16]: failed to show efficacy
